Source: ChEMBL document CHEMBL1124461, “Aromatic dienoyl tetramic acids. Novel antibacterial agents with activity against anaerobes and staphylococci” (J Med Chem, 1989)
Values after ≈ are worked out from the molar mass of the structure shown.

Tests used:
Bacteroides fragilis [1] = assay: Minimum inhibitory concentration against Bacteroides fragilis ATCC 25285; assay type: functional
In short: (§1)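 Anaerobic MICs by 2-fold dilution in Wilkens-Chalgren broth, reported in micrograms/milliliter.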

Clostridium perfringens [2] = assay: Minimum inhibitory concentration against Clostridium perfringens ATCC 13124; assay type: functional
In short: (§2)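 Anaerobic MIC by 2-fold dilution in Wilkens-Chalgren broth; values in µg/mL.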

[3] = tested on: Bacteroides thetaiotaomicron; assay: Minimum inhibitory concentration against Bacteroides thetaiotaomicron ATCC 29741; assay type: functional; in short: as §1
Clostridioides difficile [4] = assay: Minimum inhibitory concentration against Clostridium difficile ATCC 9689; assay type: functional; in short: as §1
[5] = target: DNA-directed RNA polymerase subunit beta (Escherichia coli K-12) (UniProt P0A8V2); assay: Percent inhibition at a concentration of 100 ug/mL of RNA polymerase isolated from Escherichia coli K12 (Sigma)
Clostridioides difficile [6] = assay: Minimum inhibitory concentration against Clostridium difficile ATCC 9689; 1.6-3.1; assay type: functional; in short: as §1
[7] = tested on: Bacteroides thetaiotaomicron; assay: Minimum inhibitory concentration against Bacteroides thetaiotaomicron ATCC 29741; 0.2-0.8; assay type: functional; in short: as §1
Bacteroides fragilis [8] = assay: Minimum inhibitory concentration against Bacteroides fragilis ATCC 25285; 0.1-0.8; assay type: functional; in short: as §1
Clostridium perfringens [9] = assay: Minimum inhibitory concentration against Clostridium perfringens ATCC 13124; 0.05-0.1; assay type: functional; in short: as §2
Staphylococcus aureus [10] = assay: Compound is evaluated for cross resistance with DNA gyrase subunit A or B against Staphylococcus aureus 45CR-1 (coumermycin resistant); assay type: functional
In short: (§3)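 Aerobic MIC by 2-fold dilution on brain–heart infusion agar; values in µg/mL.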

Staphylococcus aureus [11] = assay: Compound is evaluated for cross resistance with DNA gyrase subunit A or B against Staphylococcus aureus 337-113 (norfloxacin-resistant); assay type: functional; in short: as §3
Staphylococcus aureus [12] = assay: Compound is evaluated for cross resistance with DNA gyrase subunit A or B against Staphylococcus aureus 45; assay type: functional; in short: as §3
Staphylococcus aureus [13] = assay: Compound is evaluated for cross resistance with DNA gyrase subunit A or B against Staphylococcus aureus 730A; assay type: functional; in short: as §3

Chain of DNA-directed RNA polymerase subunit beta (Escherichia coli K-12) (P0A8V2 whole entry, looked up): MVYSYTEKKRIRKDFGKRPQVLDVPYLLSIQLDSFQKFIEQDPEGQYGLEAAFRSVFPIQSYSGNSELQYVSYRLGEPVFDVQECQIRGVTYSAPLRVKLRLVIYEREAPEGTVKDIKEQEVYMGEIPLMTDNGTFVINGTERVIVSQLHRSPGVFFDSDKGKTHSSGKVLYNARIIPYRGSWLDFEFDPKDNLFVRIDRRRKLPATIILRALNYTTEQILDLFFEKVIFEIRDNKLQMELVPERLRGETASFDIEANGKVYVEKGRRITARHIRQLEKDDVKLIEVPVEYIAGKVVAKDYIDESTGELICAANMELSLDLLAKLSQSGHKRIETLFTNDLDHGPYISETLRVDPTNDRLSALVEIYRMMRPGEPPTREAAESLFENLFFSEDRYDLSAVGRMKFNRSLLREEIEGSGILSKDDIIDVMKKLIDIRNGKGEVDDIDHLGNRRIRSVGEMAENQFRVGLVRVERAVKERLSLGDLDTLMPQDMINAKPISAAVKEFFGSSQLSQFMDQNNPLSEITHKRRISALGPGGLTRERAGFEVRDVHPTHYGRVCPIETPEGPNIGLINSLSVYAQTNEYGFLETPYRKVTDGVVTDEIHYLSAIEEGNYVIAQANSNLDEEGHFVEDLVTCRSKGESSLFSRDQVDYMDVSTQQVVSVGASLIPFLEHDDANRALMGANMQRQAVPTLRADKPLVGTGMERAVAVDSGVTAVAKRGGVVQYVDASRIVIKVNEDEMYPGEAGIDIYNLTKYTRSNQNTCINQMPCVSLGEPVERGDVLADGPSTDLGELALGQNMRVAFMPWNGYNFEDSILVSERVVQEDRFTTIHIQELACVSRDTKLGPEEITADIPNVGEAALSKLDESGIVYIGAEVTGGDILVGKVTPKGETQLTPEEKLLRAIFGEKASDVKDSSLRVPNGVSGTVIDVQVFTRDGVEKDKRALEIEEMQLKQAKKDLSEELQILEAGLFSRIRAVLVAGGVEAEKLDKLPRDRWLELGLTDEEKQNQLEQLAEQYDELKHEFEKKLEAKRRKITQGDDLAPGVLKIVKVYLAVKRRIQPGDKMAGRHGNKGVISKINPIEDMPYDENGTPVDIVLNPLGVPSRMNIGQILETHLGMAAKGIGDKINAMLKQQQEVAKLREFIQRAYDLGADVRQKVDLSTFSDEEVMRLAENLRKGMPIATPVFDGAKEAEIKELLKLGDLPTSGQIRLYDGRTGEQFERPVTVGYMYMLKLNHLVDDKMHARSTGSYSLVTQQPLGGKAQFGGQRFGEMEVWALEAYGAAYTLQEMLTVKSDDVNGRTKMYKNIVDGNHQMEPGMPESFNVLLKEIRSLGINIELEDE

| SMILES | MIC (Bacteroides fragilis [1]) [µg/mL] | MIC (Clostridium perfringens [2]) [µg/mL] | MIC [3] [µg/mL] | MIC (Clostridioides difficile [4]) [µg/mL] | further results |
| --- | --- | --- | --- | --- | --- |
| O=C(/C=C/C(Br)=C/c1ccccc1)C1=C(O)CNC1=O | 8 (≈ 23.9 µM) | 31 (≈ 92.8 µM) | 8 (≈ 23.9 µM) | 8 (≈ 23.9 µM) | inhibition [5]: 7.3% |
| CC(/C=C/C(O)=C1\C(=O)CN(C)C1=O)=C\C(C)c1ccccc1 (stereo not given) | 8 (≈ 25.7 µM) | 125 (≈ 401 µM) | 16 (≈ 51.4 µM) | 125 (≈ 401 µM) | – |
| CC(/C=C/C(=O)C1=C(O)CN(C)C1=O)=C\c1c(O)ccc2ccccc12 | 31 (≈ 88.7 µM) | 16 (≈ 45.8 µM) | 31 (≈ 88.7 µM) | 16 (≈ 45.8 µM) | – |
| CCCCCCCCCCC/C=C(C)/C=C/C(O)=C1\C(=O)CN(C)C1=O | 125 (≈ 346 µM) | 31 (≈ 85.7 µM) | 125 (≈ 346 µM) | 4 (≈ 11.1 µM) | – |
| CC(/C=C/C(O)=C1\C(=O)CNC1=O)=C\[C@@H](C)C1OC2(C)OC(C(=O)[C@@H]3O[C@@]32C)C1C (stereo not given in full) | – | – | – | – | MIC (Clostridioides difficile [6]): 1.6 µg/mL (≈ 3.83 µM); MIC [7]: 0.2 µg/mL (≈ 0.479 µM); MIC (Bacteroides fragilis [8]): 0.1 µg/mL (≈ 0.24 µM); MIC (Clostridium perfringens [9]): ≤ 0.05 µg/mL; inhibition [5]: 50% |
| CN1CC(O)=C(C(=O)/C=C/C=C/c2ccccc2[N+](=O)[O-])C1=O | 62 (≈ 197 µM) | 62 (≈ 197 µM) | 62 (≈ 197 µM) | 62 (≈ 197 µM) | – |
| CC(/C=C/C(=O)C1=C(O)CN(C)C1=O)=C\CC1CCCCC1 | 8 (≈ 26.4 µM) | 2 (≈ 6.59 µM) | 31 (≈ 102 µM) | 2 (≈ 6.59 µM) | – |
| CCCCCC(/C=C/C(O)=C1\C(=O)CN(C)C1=O)=C\c1ccccc1 | 62 (≈ 183 µM) | 16 (≈ 47.1 µM) | 125 (≈ 368 µM) | 31 (≈ 91.3 µM) | inhibition [5]: 5.6% |
| CN1CCN(c2cc3c(cc2F)c(=O)c(C(=O)O)cn3-c2ccc(F)cc2)CC1 [DIFLOXACIN] | – | – | – | – | MIC (Staphylococcus aureus [10]): 0.25 µg/mL (≈ 0.626 µM); MIC (Staphylococcus aureus [11]): 4 µg/mL (≈ 10 µM); MIC (Staphylococcus aureus [12]): 0.25 µg/mL (≈ 0.626 µM); MIC (Staphylococcus aureus [13]): 0.25 µg/mL (≈ 0.626 µM) |
| CC(/C=C/C(=O)C1=C(O)CN(C)C1=O)=C\c1ccc(-c2ccccc2)cc1 | 8 (≈ 22.3 µM) | 31 (≈ 86.2 µM) | 125 (≈ 348 µM) | ≤ 0.5 | – |
| CC(/C=C/C(=O)C1=C(O)CN(C)C1=O)=C\C1CCc2ccccc2C1 (stereo not given) | 125 (≈ 370 µM) | 125 (≈ 370 µM) | 62 (≈ 184 µM) | 125 (≈ 370 µM) | – |
| CC(/C=C/C(=O)C1=C(O)C(C)N(C)C1=O)=C\c1ccc2ccccc2c1 (stereo not given) | 62 (≈ 178 µM) | 31 (≈ 89.2 µM) | 62 (≈ 178 µM) | 62 (≈ 178 µM) | – |
| CC(/C=C/C(=O)C1=C(O)CN(C)C1=O)=C\c1ccccn1 | 62 (≈ 218 µM) | 31 (≈ 109 µM) | 125 (≈ 440 µM) | 8 (≈ 28.1 µM) | – |
| CN1CC(=O)\C(=C(O)/C=C/C=C/c2ccc(N(C)C)cc2)C1=O | 125 (≈ 400 µM) | 31 (≈ 99.2 µM) | 62 (≈ 198 µM) | 31 (≈ 99.2 µM) | – |
| CC(/C=C/C(=O)C1=C(O)CN(C)C1=O)=C\c1ccccc1 | 4 (≈ 14.1 µM) | 8 (≈ 28.2 µM) | 8 (≈ 28.2 µM) | 4 (≈ 14.1 µM) | – |
| O=C(/C=C/C=C/c1ccccc1)C1=C(O)CNC1=O | 50 (≈ 196 µM) | 25 (≈ 97.9 µM) | 50 (≈ 196 µM) | 25 (≈ 97.9 µM) | – |
| O=C(/C=C/C(Cl)=C/c1ccccc1)C1=C(O)CNC1=O | 8 (≈ 27.6 µM) | 4 (≈ 13.8 µM) | 8 (≈ 27.6 µM) | 4 (≈ 13.8 µM) | inhibition [5]: 3.2% |
| CC(/C=C/C(=O)C1=C(O)CN(C)C1=O)=C\c1ccnc2ccccc12 | 16 (≈ 47.9 µM) | 8 (≈ 23.9 µM) | 31 (≈ 92.7 µM) | 8 (≈ 23.9 µM) | – |
| COc1ccc(/C=C(C)/C=C/C(O)=C2\C(=O)CN(C)C2=O)c2ccccc12 | 62 (≈ 171 µM) | 2 (≈ 5.5 µM) | 125 (≈ 344 µM) | 4 (≈ 11 µM) | – |
